Measured values taken from PubChem BioAssay.
Calls of active or inactive are those of the source.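 How the source made its calls, unless noted: active means a full or partial loss of lipid-probe fluorescence in the fish gall bladder, intestine or both, judged by eye; inactive means no fluorescence loss, or compound toxic to the fish.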

What was measured:
[1] = inhibitors of TNFa-induced NFkB p65 translocation, primary screen, imaging, HUVEC, MLSMR starter and 10KST1 sets (AID 438;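 active means inhibition above 20% together with a positive visual image hit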;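 further: compound added about 3h40 before a 20 min TNFalpha stimulation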;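 on inhibition: signal is the nuclear over cytoplasmic p65 intensity ratio per well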); details: HUVEC TNFa-induced p65 nuclear translocation; cell count: measured here: nuclei count (cytotoxicity indicator), at 2.08 µM; inhibition: at 2 µM, stronger effect = higher value, 0% TNFa-plus-vehicle, 100% no-TNFa wells
[2] = inhibitors of E-selectin induction by TNFa, primary screen, imaging, HUVEC, immunofluorescence, MLSMR starter and 10KST1 sets (AID 487;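 active means visually confirmed hit in the image check and inhibition above 20%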;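 on inhibition: signal is fraction of cell area covered by stained E-selectin grains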;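 on nuclei count: 100% = median nuclei count of all wells on the same plate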); details: HUVEC TNFalpha-induced E-selectin immunofluorescence imaging, at 2 µM; inhibition: stronger effect = higher value; nuclei count: measured here: cell number, toxicity
[3] = DUSP6 inhibitors restoring Erk phosphorylation by chemical complementation, primary imaging in DUSP6-transfected HeLa (AID 609;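 active means compounds giving at least 50% inhibition in the cell-based MKP-3 phosphatase rescue imaging test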;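 on inhibition: phospho-Erk level distribution per well compared with pooled transfected vehicle control wells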); details: HeLa MKP-3 transfected, phospho-Erk imaging KS statistic, at 10 µM, cells stimulated with TPA for 15 min
[4] = molecular target: Dual specificity protein phosphatase 6 (Homo sapiens) (UniProt Q16828); test: as above; details: HeLa MKP-3 transfected, phospho-Erk imaging KS statistic; at 10 µM; stronger effect = higher value; cells stimulated with TPA for 15 min
Dual specificity protein phosphatase 6 (Homo sapiens), sequence (Q16828 whole entry, looked up): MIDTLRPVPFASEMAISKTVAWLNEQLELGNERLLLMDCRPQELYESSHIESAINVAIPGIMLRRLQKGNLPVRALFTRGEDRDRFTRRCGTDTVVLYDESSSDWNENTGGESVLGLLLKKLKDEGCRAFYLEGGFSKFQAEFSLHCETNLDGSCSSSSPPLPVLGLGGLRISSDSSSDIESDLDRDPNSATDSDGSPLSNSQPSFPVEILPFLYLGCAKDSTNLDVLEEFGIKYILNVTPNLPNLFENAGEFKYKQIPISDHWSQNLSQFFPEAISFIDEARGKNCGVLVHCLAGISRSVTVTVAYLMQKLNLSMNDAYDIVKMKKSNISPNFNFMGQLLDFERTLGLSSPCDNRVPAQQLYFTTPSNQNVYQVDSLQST

[5] = molecular target: Voltage-gated potassium channel subunit beta-2 (Rattus norvegicus) (UniProt P62483); test: KvBeta enzyme negative modulators, primary screen, biochemical, NADPH fluorescence (AID 622;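 active means fluorescence slope higher than the sample average by over 3 SD, cut at about -0.22 in these data, passing the limit was not always enough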;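 further: slope of raw intensity against log time taken from 70 to 1610 s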); details: recombinant KvBeta, 4-cyanobenzaldehyde reduction, at 10 µM, stronger effect = higher value
Voltage-gated potassium channel subunit beta-2 (Rattus norvegicus), sequence (P62483 whole entry, looked up): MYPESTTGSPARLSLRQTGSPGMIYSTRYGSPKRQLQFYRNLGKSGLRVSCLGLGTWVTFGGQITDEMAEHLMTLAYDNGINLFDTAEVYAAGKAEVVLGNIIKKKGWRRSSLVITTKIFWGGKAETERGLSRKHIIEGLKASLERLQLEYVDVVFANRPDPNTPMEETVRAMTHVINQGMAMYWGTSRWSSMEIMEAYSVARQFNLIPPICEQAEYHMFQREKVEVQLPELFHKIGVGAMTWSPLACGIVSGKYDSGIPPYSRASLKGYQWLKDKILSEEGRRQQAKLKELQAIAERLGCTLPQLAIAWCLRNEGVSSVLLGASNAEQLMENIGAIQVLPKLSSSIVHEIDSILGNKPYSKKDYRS

[6] = molecular target: Voltage-gated potassium channel subunit beta-2 (Rattus norvegicus) (UniProt P62483); test: KvBeta positive modulators, primary screen, biochemical, NADPH fluorescence (AID 623;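 active means NADPH fluorescence slope more negative than the mean of all samples by about 3 SD, 99.7% confidence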;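 further: fluorescence intensity change per second fitted from 20 to 320 s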); details: Recombinant KvBeta, NADPH fluorescence decrease slope, 10 min; at 10 µM; stronger effect = lower value
[7] = molecular target: Alpha-2C adrenergic receptor (Homo sapiens) (UniProt P18825); test: modulators of alpha2C/GIRK thallium flux, primary screen, cell-based, HEK293 alpha2C/GIRK1/2 (AID 624;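 active means fluorescence slope after compound addition differing from the mean of all screened samples at 99.7% confidence, in either direction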;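 further: slope of fluorescence ratio to pre-addition baseline per second over 15 to 24 s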); details: thallium flux BTC fluorescence, at 10 µM, actives lie on both sides
Alpha-2C adrenergic receptor (Homo sapiens), sequence (P18825 whole entry, looked up): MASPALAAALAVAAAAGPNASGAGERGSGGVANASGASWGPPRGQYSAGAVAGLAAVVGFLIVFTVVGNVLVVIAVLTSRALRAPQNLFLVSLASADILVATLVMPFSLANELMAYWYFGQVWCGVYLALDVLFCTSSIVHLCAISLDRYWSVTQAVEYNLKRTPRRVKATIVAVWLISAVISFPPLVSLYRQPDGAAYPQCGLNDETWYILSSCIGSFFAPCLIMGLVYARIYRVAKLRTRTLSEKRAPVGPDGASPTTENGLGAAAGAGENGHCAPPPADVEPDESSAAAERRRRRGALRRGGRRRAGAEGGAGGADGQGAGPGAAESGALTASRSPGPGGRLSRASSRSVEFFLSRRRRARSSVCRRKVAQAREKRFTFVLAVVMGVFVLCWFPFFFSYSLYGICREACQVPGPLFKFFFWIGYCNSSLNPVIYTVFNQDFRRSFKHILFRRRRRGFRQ

[8] = inhibitors of larval lipid processing in zebrafish, primary screen, whole organism, PED6 fluorescence, gall bladder and intestine (AID 686); details: Zebrafish larvae PED6 lipid processing, fluorescence scoring; screened at 20 µM (by protocol);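 further: larvae 5 to 7 days old with five fish per well; signal comes from phospholipase A2 cleavage of quenched PED6 carried via bile; overnight exposure to compound and PED6 before scoring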
How it was run: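 System: live zebrafish larvae aged 5-7 days, whole organism; measure: graded gall bladder and intestinal fluorescence inhibition per well; incubation: overnight exposure; reagent: ingested quenched lipid PED6 at 100 nM; signal: By-eye fluorescence microscopy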

[9] = inhibitors of Chlamydomonas gravitaxis, primary screen, whole organism, Chlamydomonas reinhardtii, WT vs cilia-less mutant, absorbance, 96-well (AID 463189;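 active means inhibition at or above 50% relative to wild type and mutant plate controls; inactive means inhibition below 50%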;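 further: 0% = wild type cc124 cells in DMSO and 100% = ciliumless bld1 mutant cells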); details: OD600 absorbance, 2 days, at 10 µM, stronger effect = higher value
[10] = measured here: cell density z-score
[11] = measured here: nuclear c-Myc green intensity z-score
[12] = measured here: nuclear pErk red intensity z-score, stronger effect = higher value

| SMILES | cell count [1] | inhibition [1] | inhibition [2] | nuclei count [2] | z-score [3, 10] | z-score [3, 11] | z-score [3, 12] | inhibition [4] | fluorescence slope [5] | NADPH fluorescence slope [6] | slope [7] | outcome [8] | inhibition [9] |
| --- | --- | --- | --- | --- | --- | --- | --- | --- | --- | --- | --- | --- | --- |
| CN1CCN(CCCCOc2ccc(F)cc2)CC1 | 488 | -6.3% (inactive) | -39.9% (inactive) | 114% | 1.94 | -1.66 | 1.15 | 7.48% (inactive) | -0.483 (inactive) | -0.00016 (inactive) | 0.00459 (inactive) | inactive | 30.4% (inactive) |
| COc1ccc(-c2nc3n(c2Br)CCC3)cc1 | 587 | -14.6% (inactive) | -22.2% (inactive) | 162% | 1.1 | 0.741 | -1.03 | 39% (inactive) | -0.503 (inactive) | -2.6e-05 (inactive) | 0.00527 (inactive) | inactive | 49.9% (inactive) |
| O=C(N(c1ccccc1)c1ccccc1)n1ccnc1 | 543 | -15.7% (inactive) | -71.5% (inactive) | 169% | -1.35 | -0.0585 | 1.08 | -11.5% (inactive) | -0.487 (inactive) | -5.7e-05 (inactive) | 0.00471 (inactive) | inactive | -0.901% (inactive) |
| COn1c(=S)[nH]c2ccccc2c1=O | 454 | 0.3% (inactive) | -12.8% (inactive) | 98.1% | -1.19 | 0.293 | -0.609 | 3.5% (inactive) | -0.496 (inactive) | -7.7e-06 (inactive) | 0.00619 (inactive) | inactive | 1.26% (inactive) |
| Oc1ccc2ccccc2c1/C=N/n1cnnc1 | 538 | -5.9% (inactive) | -57.1% (inactive) | 217% | 0.969 | 0.692 | -0.685 | -2.91% (inactive) | -0.356 (inactive) | -1.6e-05 (inactive) | 0.00487 (inactive) | inactive | -4.69% (inactive) |
| Cn1c(OCc2ccco2)nc2c1c(=O)n(Cc1ccc(Cl)c(Cl)c1)c(=O)n2C | 642 | -4.4% (inactive) | 12.6% (inactive) | 136% | 1.05 | 0.078 | -0.436 | 0.671% (inactive) | -0.521 (inactive) | -4.1e-05 (inactive) | 0.00511 (inactive) | inactive | -1.38% (inactive) |
| Cn1c2c(c(=O)n(C)c1=O)C(NC(=O)c1cccs1)(C(F)(F)F)C(=O)N2 (centres undefined) | 497 | 3.5% (inactive) | -80.8% (inactive) | 147% | 1.78 | -0.706 | -0.81 | 8.76% (inactive) | -0.537 (inactive) | -9.1e-06 (inactive) | 0.00621 (inactive) | inactive | 24.7% (inactive) |
| CCOC(=O)c1cc2c(=O)n3cccc(C)c3nc2n(Cc2cccnc2)c1=N | 583 | 3.3% (inactive) | -66.9% (inactive) | 157% | 0.481 | -1.62 | 0.0154 | 4.25% (inactive) | -0.457 (inactive) | -0.000115 (inactive) | 0.00416 (inactive) | inactive | 58.8% (active) |
| O=C1c2ccccc2C(=O)C1c1ccc2ccccc2n1 | 336 | -17.4% (inactive) | -56% (inactive) | 109% | -0.111 | -0.223 | 0.575 | -7.28% (inactive) | -0.43 (inactive) | -2.4e-05 (inactive) | 0.00379 (inactive) | inactive | -14.2% (inactive) |
| COCCCNC(=O)c1c(N)n(/N=C/c2cccs2)c2nc3ccccc3nc12 | 342 | -11.1% (inactive) | 4.6% (inactive) | 125% | 0.439 | -0.623 | -0.0865 | 17.4% (inactive) | -0.266 (inactive) | -5.1e-05 (inactive) | 0.00731 (inactive) | inactive | 24.1% (inactive) |
| CCN(CC)c1ccc2cc(-c3nnc(-c4ccncc4)o3)c(=O)oc2c1 | 490 | -5.2% (inactive) | -87.1% (inactive) | 137% | -0.456 | 1.6 | 0.914 | 72.4% (inactive) | -0.436 (inactive) | -0.000104 (inactive) | 0.00165 (inactive) | inactive | 6.54% (inactive) |
| COc1ccc(N/C(=N\c2nc(C)cc(C)n2)NC(=O)C(C)C)cc1OC | 568 | -6% (inactive) | -158% (inactive) | 138% | 0.3 | 1.29 | 0.284 | 3.97% (inactive) | -0.481 (inactive) | -3.5e-05 (inactive) | 0.00493 (inactive) | inactive | 1.34% (inactive) |
| Cn1c(NCC(O)c2ccccc2)nc2c1c(=O)n(Cc1ccc(Cl)c(Cl)c1)c(=O)n2C (centres undefined) | 669 | -6.1% (inactive) | -18.3% (inactive) | 162% | 0.306 | 0.44 | 1.81 | 6.04% (inactive) | -0.518 (inactive) | -3.6e-05 (inactive) | 0.00441 (inactive) | inactive | 75.1% (active) |
